Reference: ChEMBL document CHEMBL3112419, “Hydroxy fatty acids for the delivery of dideoxynucleosides as anti-HIV agents” (Bioorg Med Chem Lett, 2014)

Legend:
[1] = test system: Human immunodeficiency virus 1; test: Antiviral activity against HIV-1 3B infected in human MT4 cells; assay type: functional, organism-based; conditions: Human immunodeficiency virus 1, 3B
How it was run: (§1)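 MT-4 cell cultures infected with wild-type HIV-1 or HIV-2, with cytotoxicity assessed in parallel in the same cells. Lipid-nucleotide conjugates were purified as Na⁺ salts and tested as diastereomeric mixtures. Parent dideoxynucleosides were run alongside as references.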

[2] = test system: Human immunodeficiency virus 2; test: Antiviral activity against HIV-2 ROD infected in thymidine kinase-deficient human CEM cells; assay type: functional, organism-based; conditions: Human immunodeficiency virus 2, ISOLATE ROD, CCRF-CEM
How it was run: (§2)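 HIV-2 strain ROD was tested in wild-type CEM (CEM/0) cells and in thymidine kinase-deficient CEM (CEM/TK⁻) cells. Conjugates were tested as diastereomeric mixtures, and parent nucleosides were included as references.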

[3] = test system: Human immunodeficiency virus 2; test: Antiviral activity against HIV-2 ROD infected in human CEM/0 cells; assay type: functional, organism-based; conditions: Human immunodeficiency virus 2, ISOLATE ROD, CCRF-CEM; how it was run: as §2
[4] = test system: Human immunodeficiency virus 2; test: Antiviral activity against HIV-2 ROD infected in human MT4 cells; assay type: functional, organism-based; conditions: Human immunodeficiency virus 2, ISOLATE ROD; how it was run: as §1
[5] = Cytotoxicity against human MT4 cells; assay type: cell-based; how it was run: as §1
[6] = Cytotoxicity against human CEM/0 cells; assay type: cell-based, CCRF-CEM

| IC50 [1] [µM] | IC50 [2] [µM] | IC50 [3] [µM] | IC50 [4] [µM] | Structure (SMILES) | CC50 [5] [µM] | CC50 [6] [µM] |
| --- | --- | --- | --- | --- | --- | --- |
| > 278 | ≥ 81.9 | ≥ 36.6 | > 278 | Nc1ncnc2c1ncn2[C@H]1C=C[C@@H](CO)O1 | 278 | 360 |
| 0.4 | > 39.6 | > 39.6 | 0.4 | CCCCCCCCCCCCCCCCC(OP(=O)(O)OC[C@@H]1C=C[C@H](n2cc(C)c(=O)[nH]c2=O)O1)C(=O)O (some centres not stated) | 64.7 | 92.6 |
| 10.9 | > 39.6 | > 198 | 16.2 | CCCCCCCCCCCCCCCC(CC(=O)O)OP(=O)(O)OC[C@@H]1C=C[C@H](n2cc(C)c(=O)[nH]c2=O)O1 (some centres not stated) | > 198 | > 198 |
| 0.19 | > 39.1 | 25.3 | 0.11 | CCCCCCCCCCCCCCCCC(OP(=O)(O)OC[C@@H]1C=C[C@H](n2cnc3c(N)ncnc32)O1)C(=O)O (some centres not stated) | 97.8 | 81.3 |
| 9.7 | > 40.5 | 7.5 | 5.7 | CCCCCCCCCCCCCCCCC(OP(=O)(O)OC[C@@H]1CC[C@H](n2ccc(N)nc2=O)O1)C(=O)O (some centres not stated) | 94.1 | 91.1 |
| 0.26 | ≥ 120 | 8.8 | 0.4 | Cc1cn([C@H]2C=C[C@@H](CO)O2)c(=O)[nH]c1=O [STAVUDINE] | 327 | > 268 |
| 1 | 1.9 | 0.5 | 1.9 | Nc1ccn([C@H]2CC[C@@H](CO)O2)c(=O)n1 [ZALCITABINE] | 325 | 179 |
|  | > 14.9 | 0.04 | 0.007 | Cc1cn([C@H]2C[C@H](N=[N+]=[N-])[C@@H](CO)O2)c(=O)[nH]c1=O [ZIDOVUDINE] | > 93.5 | > 468 |
